Measurements as given in ChEMBL document CHEMBL1158122, “Anti-inflammatory, anti-tumor-promoting, and cytotoxic activities of constituents of marigold (Calendula officinalis) flowers” (J Nat Prod, 2006).

Assays:
NCI-H322M = experiment: Cytotoxicity against human NCI-H322M cells after 48 hrs by SRB assay; type: functional
NCI-H460 = experiment: Cytotoxicity against human NCI-H460 cells after 48 hrs by SRB assay; type: functional; details: NCI-H460, 48 h
NCI-H522 = experiment: Cytotoxicity against human NCI-H522 cells after 48 hrs by SRB assay; type: functional; details: NCI-H522, 48 h
COLO 205 = experiment: Cytotoxicity against human COLO205 cells after 48 hrs by SRB assay; type: functional; details: COLO 205, 48 h
[1] = Cytotoxicity against human HCT 116 cells after 48 hrs by SRB assay; type: functional; details: HCT-116, 48 h
HT-29 = experiment: Cytotoxicity against human HT-29 cells after 48 hrs by SRB assay; type: functional; details: HT-29, 48 h
KM12 = experiment: Cytotoxicity against human KM12 cells after 48 hrs by SRB assay; type: functional; details: KM12, 48 h
SW-620 = experiment: Cytotoxicity against human SW620 cells after 48 hrs by SRB assay; type: functional; details: SW-620, 48 h
SF-268 = experiment: Cytotoxicity against human SF-268 cells after 48 hrs by SRB assay; type: functional; details: SF-268, 48 h
SF-295 = experiment: Cytotoxicity against human SF-295 cells after 48 hrs by SRB assay; type: functional; details: SF-295, 48 h
SNB-19 = experiment: Cytotoxicity against human SNB-19 cells after 48 hrs by SRB assay; type: functional; details: SNB-19, 48 h
U-251 = experiment: Cytotoxicity against human U251 cells after 48 hrs by SRB assay; type: functional; details: U-251, 48 h
Outline: (§1)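 Tested in the NCI panel of 60 human tumour cell lines covering lung, colon, melanoma, renal, ovarian, breast and leukaemia. At least five concentrations were run in 10-fold dilutions starting from 10^-4 M. Exposure was continuous for 48 h. Growth or viability was estimated by sulforhodamine B protein staining, and GI50 values were reported.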

Malme-3M = experiment: Cytotoxicity against human MALME-3M cells after 48 hrs by SRB assay; type: functional
SK-MEL-2 = experiment: Cytotoxicity against human SK-MEL-2 cells after 48 hrs by SRB assay; type: functional; details: SK-MEL-2, 48 h
SK-MEL-5 = experiment: Cytotoxicity against human SK-MEL-5 cells after 48 hrs by SRB assay; type: functional; details: SK-MEL-5, 48 h
UACC-257 = experiment: Cytotoxicity against human UACC-257 cells after 48 hrs by SRB assay; type: functional; details: UACC-257, 48 h; outline: as §1
UACC-62 = experiment: Cytotoxicity against human UACC-62 cells after 48 hrs by SRB assay; type: functional; details: UACC-62, 48 h; outline: as §1
IGROV-1 = experiment: Cytotoxicity against human IGROV1 cells after 48 hrs by SRB assay; type: functional; details: IGROV-1, 48 h
OVCAR-3 = experiment: Cytotoxicity against human OVCAR-3 cells after 48 hrs by SRB assay; type: functional; details: OVCAR-3, 48 h
OVCAR-5 = experiment: Cytotoxicity against human OVCAR5 cells after 48 hrs by SRB assay; type: functional; details: OVCAR-5, 48 h
OVCAR-8 = experiment: Cytotoxicity against human OVCAR8 cells after 48 hrs by SRB assay; type: functional; details: OVCAR-8, 48 h
786-0 = experiment: Cytotoxicity against human 786-0 cells after 48 hrs by SRB assay; type: functional; details: 786-0, 48 h
NCI-H23 = experiment: Cytotoxicity against human NCI-H23 cells after 48 hrs by SRB assay; type: functional; details: NCI-H23, 48 h
CAKI-1 = experiment: Cytotoxicity against human Caki-1 cells after 48 hrs by SRB assay; type: functional; details: CAKI-1, 48 h
RXF 393 = experiment: Cytotoxicity against human […] cells after 48 hrs by SRB assay; type: functional; details: RXF 393, 48 h
SN12C = experiment: Cytotoxicity against human SN12C cells after 48 hrs by SRB assay; type: functional
TK-10 = experiment: Cytotoxicity against human TK-10 cells after 48 hrs by SRB assay; type: functional; details: TK-10, 48 h; outline: as §1
UO-31 = experiment: Cytotoxicity against human UO-31 cells after 48 hrs by SRB assay; type: functional; details: UO-31, 48 h; outline: as §1
PC-3 = experiment: Cytotoxicity against human PC-3 cells after 48 hrs by SRB assay; type: functional; details: PC-3, 48 h
MCF7 = experiment: Cytotoxicity against human MCF7 cells after 48 hrs by SRB assay; type: functional; details: MCF7, 48 h
NCI/ADR-RES = experiment: Cytotoxicity against human NCI/ADR-RES cells after 48 hrs by SRB assay; type: functional
MDA-MB-231 = experiment: Cytotoxicity against human MDA-MB-231 cells after 48 hrs by SRB assay; type: functional; details: MDA-MB-231, 48 h
[2] = Cytotoxicity against human Hs 578T cells after 48 hrs by SRB assay; type: functional
MDA-MB-435 = experiment: Cytotoxicity against human MDA-MB-435 cells after 48 hrs by SRB assay; type: functional; details: MDA-MB-435, 48 h
BT-549 = experiment: Cytotoxicity against human BT-549 cells after 48 hrs by SRB assay; type: functional; details: BT-549, 48 h
T47D = experiment: Cytotoxicity against human T47D cells after 48 hrs by SRB assay; type: functional; outline: as §1
HCT-15 = experiment: Cytotoxicity against human HCT-15 cells after 48 hrs by SRB assay; type: functional; details: HCT-15, 48 h
Raji [3] = experiment: Inhibition of TPA-induced EBV-early antigen activation in human Raji cells at 1000 molar ratio relative to TPA; type: cell-based; design: scale not given: the % may be the effect or the level left; details: human gammaherpesvirus 4
Raji [4] = experiment: Inhibition of TPA-induced EBV-early antigen activation in human Raji cells at 500 molar ratio relative to TPA; type: cell-based; design: scale not given: the % may be the effect or the level left; details: human gammaherpesvirus 4
Raji [5] = experiment: Inhibition of TPA-induced EBV-early antigen activation in human Raji cells at 100 molar ratio relative to TPA; type: cell-based; design: scale not given: the % may be the effect or the level left; details: human gammaherpesvirus 4
Raji [6] = experiment: Inhibition of TPA-induced EBV-early antigen activation in human Raji cells at 10 molar ratio relative to TPA; type: cell-based; design: scale not given: the % may be the effect or the level left; details: human gammaherpesvirus 4
[7] = Inhibition of TPA-induced EBV-early antigen activation in human Raji cells relative to TPA; type: cell-based, human gammaherpesvirus 4
[8] = Cytotoxicity against human Raji cells assessed as cell viability at 1000 molar ratio; type: cell-based; details: read-out: Activity
Outline: (§2)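 Raji cells were treated with 32 pmol TPA to induce EBV early antigen activation. The test agent was added at 10, 100, 500 or 1000 mol ratio relative to TPA, and Raji cell viability was measured alongside EA activation.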

[9] = Cytotoxicity against human Raji cells assessed as cell viability at 500 molar ratio; type: cell-based; details: read-out: Activity; outline: as §2
[10] = Cytotoxicity against human Raji cells assessed as cell viability at 100 molar ratio; type: cell-based; details: read-out: Activity; outline: as §2
[11] = Cytotoxicity against human Raji cells assessed as cell viability at 10 molar ratio; type: cell-based; details: read-out: Activity; outline: as §2
Mus musculus = experiment: Antiinflammatory activity against TPA-induced ear edema in mouse; type: functional
Outline: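 Specific-pathogen-free female ICR mice were housed five per cage at 24 ± 2 °C. Inflammation was induced on the ear with TPA at 1 µg/ear, and the test agent was applied per ear. Ear edema inhibition was expressed as ID50 in mg per ear.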

CCRF-CEM = experiment: Cytotoxicity against human CCRF-CEM cells after 48 hrs by SRB assay; type: functional
K562 = experiment: Cytotoxicity against human K-562 cells after 48 hrs by SRB assay; type: functional; details: K562, 48 h
MOLT-4 = experiment: Cytotoxicity against human MOLT-4 cells after 48 hrs by SRB assay; type: functional; details: MOLT-4, 48 h
RPMI-8226 = experiment: Cytotoxicity against human RPMI8226 cells after 48 hrs by SRB assay; type: functional; details: RPMI-8226, 48 h
A549 = experiment: Cytotoxicity against human A549 cells after 48 hrs by SRB assay; type: functional; details: A549, 48 h
EKVX = experiment: Cytotoxicity against human EKVX cells after 48 hrs by SRB assay; type: functional
HOP-62 = experiment: Cytotoxicity against human HOP-62 cells after 48 hrs by SRB assay; type: functional; details: HOP-62, 48 h
HOP-92 = experiment: Cytotoxicity against human HOP-92 cells after 48 hrs by SRB assay; type: functional; details: HOP-92, 48 h
NCI-H226 = experiment: Cytotoxicity against human NCI-H226 cells after 48 hrs by SRB assay; type: functional; details: NCI-H226, 48 h

SMILES: CC1(C)CC[C@]2(C(=O)O)CC[C@]3(C)C(=CC[C@@H]4[C@@]5(C)CC[C@H](O[C@@H]6O[C@H](C(=O)O)[C@@H](O)[C@H](O[C@@H]7O[C@H](CO)[C@H](O)[C@H](O)[C@H]7O)[C@H]6O[C@@H]6O[C@H](CO)[C@@H](O)[C@H](O)[C@H]6O)C(C)(C)[C@@H]5CC[C@]43C)[C@@H]2C1 [CALENDULAGYCOSIDE B]
- GI50 (NCI-H322M): 26 µM
- GI50 (NCI-H460): > 100 µM
- GI50 (NCI-H522): 38.4 µM
- GI50 (COLO 205): > 100 µM
- GI50 [1]: > 100 µM
- GI50 (HT-29): 40.9 µM
- GI50 (KM12): > 100 µM
- GI50 (SW-620): > 100 µM
- GI50 (SF-268): > 100 µM
- GI50 (SF-295): 31 µM
- GI50 (SNB-19): > 100 µM
- GI50 (U-251): 32.3 µM
- GI50 (Malme-3M): 79.9 µM
- GI50 (SK-MEL-2): > 100 µM
- GI50 (SK-MEL-5): > 100 µM
- GI50 (UACC-257): > 100 µM
- GI50 (UACC-62): 23 µM
- GI50 (IGROV-1): > 100 µM
- GI50 (OVCAR-3): > 100 µM
- GI50 (OVCAR-5): > 100 µM
- GI50 (OVCAR-8): > 100 µM
- GI50 (786-0): > 100 µM
- GI50 (NCI-H23): 20.2 µM
- GI50 (CAKI-1): > 100 µM
- GI50 (RXF 393): > 100 µM
- GI50 (SN12C): 84 µM
- GI50 (TK-10): > 100 µM
- GI50 (UO-31): 63.5 µM
- GI50 (PC-3): 20.6 µM
- GI50 (MCF7): 53.5 µM
- GI50 (NCI/ADR-RES): > 100 µM
- GI50 (MDA-MB-231): 45 µM
- GI50 [2]: 97.4 µM
- GI50 (MDA-MB-435): > 100 µM
- GI50 (BT-549): > 100 µM
- GI50 (T47D): > 100 µM
- GI50 (HCT-15): 94.6 µM
- Activity (Raji [3]): 5.1%
- Activity (Raji [4]): 40.3%
- Activity (Raji [5]): 69.2%
- Activity (Raji [6]): 100%
- IC50 [7]: 470 molar ratio
- viability at 1000 molar ratio [8]: 70%
- viability at 500 molar ratio [9]: > 80%
- viability at 100 molar ratio [10]: > 80%
- viability at 10 molar ratio [11]: > 80%
- ID50 (Mus musculus): 0.05 mg
- GI50 (CCRF-CEM): > 100 µM
- GI50 (K562): 81.1 µM
- GI50 (MOLT-4): 86.3 µM
- GI50 (RPMI-8226): 50.9 µM
- GI50 (A549): > 100 µM
- GI50 (EKVX): > 100 µM
- GI50 (HOP-62): > 100 µM
- GI50 (HOP-92): > 100 µM
- GI50 (NCI-H226): > 100 µM
